This is a sample that favours compounds with a hit; in the whole collection about 4.7% have one here.
SKN-1 inh: blocks SKN-1 activity in C. elegans; inhibition, % at 21.8 µM; 0.49% of 360,000 active; AID 624304; C. elegans VP596 Pgst-4::GFP/RFP ratio, acrylamide-induced, 24 h;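 active = interference check ratio from 0.5 to 1.5 plus GFP to RFP signal ratio inhibition reaching or exceeding a fixed threshold, cut at about 30% in these data, passing the limit was not always enough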
GRIN3A LBD mod: NR3A (human) ligand-binding domain modulation. NR3A LBD differential scanning fluorimetry, Tm shift; 0% = protein alone, 100% = glycine-bound protein. Tm shift relative to glycine control, % at 25 µM. 2.5% of 340,000 active;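 active = melting temperature shift of at least 10% of the positive control shift, at one fixed dose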
ADAM17 inh: inhibits human ADAM17. P78536. inhibition, % at 6.95 µM. AID 720648. recombinant ADAM17, EDANS/DABCYL FRET peptide cleavage. 0.83% of 370,000 active;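 active = inhibition above the mean of compounds lying between control limits plus 3 SD, set per campaign, cut at about 8.5% in these data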;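 also: 0% = DMSO-only wells as the low control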
Target sequence (P78536 215-824 limits assumed): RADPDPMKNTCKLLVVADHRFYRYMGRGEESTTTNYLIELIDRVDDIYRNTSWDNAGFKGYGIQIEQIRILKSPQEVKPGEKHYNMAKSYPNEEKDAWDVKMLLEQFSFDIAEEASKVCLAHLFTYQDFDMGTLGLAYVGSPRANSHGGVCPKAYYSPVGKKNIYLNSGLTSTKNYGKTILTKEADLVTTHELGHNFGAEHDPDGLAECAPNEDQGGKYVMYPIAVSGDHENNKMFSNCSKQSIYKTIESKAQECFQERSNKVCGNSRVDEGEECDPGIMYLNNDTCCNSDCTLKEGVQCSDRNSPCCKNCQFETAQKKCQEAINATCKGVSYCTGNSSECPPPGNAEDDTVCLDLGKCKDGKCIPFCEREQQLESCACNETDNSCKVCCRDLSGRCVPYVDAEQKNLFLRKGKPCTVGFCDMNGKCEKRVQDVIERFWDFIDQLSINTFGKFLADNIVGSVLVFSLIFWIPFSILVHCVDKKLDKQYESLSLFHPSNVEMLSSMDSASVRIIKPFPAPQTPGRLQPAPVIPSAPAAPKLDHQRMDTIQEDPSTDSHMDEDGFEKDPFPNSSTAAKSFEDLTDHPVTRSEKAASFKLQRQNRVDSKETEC
ADAM10 inh: inhibits human ADAM10; recombinant ADAM10, EDANS/DABCYL FRET peptide cleavage, 3 h; inhibition, % at 7 µM; 0.62% of 370,000 active; AID 720582;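 active = inhibition above a per-campaign cutoff equal to the mean of compounds falling between control-based bounds plus 3 SD, cut at about 20% in these data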;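 also: 0% = DMSO wells while the 100% control is not disclosed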
MPTP block: blocks calcium-induced mitochondrial swelling; inhibition, % at 10 µM; 1.4% of 360,000 active; isolated mouse mitochondria, Ca2+ swelling absorbance, 30 min; AID 602449;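 active = inhibition of 50% or more, scaled per plate between neutral and stimulator controls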;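 also: 0% = DMSO wells given calcium and 100% = 1 mM EGTA wells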
MT1-MMP act inh: inhibitors of human MT1-MMP activation. P50281. HT1080 RFP-PRO-GFP cells, GFP/RFP ratio fluorescence, overnight; percent of plate control window, DMSO zero. GFP/RFP ratio change, % at 20 µM. 0.061% of 360,000 active;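 active = GFP/RFP ratio change of at least 30% with cell ATP level not reduced by more than half and red fluorescence within 50% of control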
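Test system: HT1080 RFP-PRO-GFP cells; Benchmarks: DMSO and RFP-L50D-GFP cell wells; Timing: cells overnight before dosing, compound overnight, 37 °C, 5% CO2; Compound: one 20 µM compound dose with 1% DMSO; Read-out: GFP/RFP fluorescence ratio.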
* marks the source's active call; other numbers are inactive results; . = no result shown.

SMILES	SKN-1 inh	GRIN3A LBD mod	ADAM17 inh	ADAM10 inh	MPTP block	MT1-MMP act inh
Oc1c(Br)cc(Br)cc1CNc1cnc2ccccc2c1	16.5	23.9*	-76.2	-167.9	30.9	3.0
OCCNCc1cc(Br)ccc1OCc1ccccc1	5.8	12.6*	-2.6	-5.8	0.0	3.9
CC12CCC(C(=O)Nc3ccccc3Cl)([C@H](Br)C1=O)C2(C)C (stereo partly drawn)	2.3	2.4	-0.2	-2.0	1.4	3.2
O=Cc1c(N2CCOCC2)nc2ccccn2c1=O	3.8	-0.2	-0.5	2.1	-1.5	-2.2
Cc1ccc(O)c(-c2cc(C(=O)Nc3ccc(S(=O)(=O)Nc4nc(C)cc(C)n4)cc3)[nH]n2)c1	-16.7	29.9*	3.0	7.7	3.3	13.7
COc1cccc(-c2cc(C(=O)Nc3c(C)nn(Cc4ccccc4C)c3C)no2)c1	3.8	11.1*	-1.7	5.5	-0.2	-1.4
O=C(CNc1ccc2ccccc2c1)N/N=C/C=C/c1cccc([N+](=O)[O-])c1	-6.2	22.0*	0.2	-1.1	0.6	-6.7
COC(=O)c1ccc(Oc2ccc(C(F)(F)F)cn2)cc1	2.8	0.3	1.6	-3.6	-0.5	3.3
Cc1ccc(C(=O)NC2(C(Cl)Cl)N=C(c3ccccc3)N=C2N)cc1 (stereo not drawn)	-14.2	0.6	-15.1	-24.3	0.0	3.6
O=C(c1cc(-c2cccc(O)c2)on1)N1CCOCC1	6.2	4.0	2.7	5.8	0.1	2.6
CCOc1ccc(NC(=O)CS(=O)CC(=O)NC2CCCc3ccccc32)cc1 (stereo not drawn)	-4.6	-0.3	1.6	7.8	-0.5	-0.1
COC(=O)c1ccc(-c2nc(-c3cccs3)no2)cc1	21.5	0.4	0.7	-2.7	0.8	3.2
C=CCn1c2ccccc2c2nnc(SCC(N)=O)nc21	0.0	-0.7	1.3	0.8	-1.6	-2.1
Cc1cc(C(=O)N/N=C/c2ccc(OC(=O)c3ccccc3Br)cc2)n[nH]1	-0.8	11.9*	0.1	-6.2	-0.4	1.0
COc1ccc(CCNC(=O)CN2C(=O)NC(Cc3c[nH]c4ccccc34)C2=O)cc1 (stereo not drawn)	28.5	24.9*	-0.4	-1.1	-1.0	-2.4
COc1ccc2c(Cl)cc(NC(=O)Nc3c(C)cccc3C)nc2c1	22.8	.	-3.4	-1.8	0.4	-4.3
C[C@H](CO)N1C[C@H](C)[C@@H](CN(C)C(=O)NC2CCCCC2)Oc2c(NS(=O)(=O)c3ccc(F)cc3)cccc2C1=O	14.3	0.6	1.1	5.8	-2.0	3.5
CC(C)c1ccc(NC(=O)Cn2nnc(C(=O)NCc3ccco3)c2N)cc1	4.1	11.9*	-1.9	0.3	-0.8	0.8
Cc1ccc(NC(=O)c2sc3nc(CCl)[nH]c(=O)c3c2C)c(C)c1	14.9	3.6	-2.6	3.0	-3.2	2.0
CC1Cc2cc(/C=C3/SC(=S)NC3=O)ccc2O1 (stereo not drawn)	-25.7	-2.5	-1.4	3.2	22.6	-2.5
Oc1ccccc1C1Nc2cccc3cccc(c23)N1	-13.5	11.5*	-0.3	8.4	2.8	15.2
CC(CC(=O)c1cccs1)CC(=O)c1cccs1	1.3	3.6	-4.3	-9.8	1.2	15.1
O=C(/C=C\Nc1ccccn1)c1ccc(Cl)cc1	41.5*	-12.3	-5.4	-20.2	2.2	7.0
O=[N+]([O-])c1ccc(-c2nc(NCc3cccnc3)c3ccccc3n2)cc1	15.4	37.1*	-1.0	-1.8	1.5	0.0
COc1ccc(-n2nc(C)cc2N)cc1	-6.2	-0.6	0.1	-2.6	-0.3	0.9
SMILES	SKN-1 inh	GRIN3A LBD mod	ADAM17 inh	ADAM10 inh	MPTP block	MT1-MMP act inh
O=S(=O)(NCc1ccccc1)c1ccc(Cl)c(S(=O)(=O)NCc2ccccc2)c1	-3.8	-11.4	2.9	-2.0	16.9	1.0
O=C(/C=C/c1ccccc1)c1ccccc1	-21.8	1.3	3.4	3.6	0.6	-1.5
O=C(Nc1ccc(-c2nc3ccccc3[nH]2)cc1)c1ccc2c(c1)OCO2	2.2	30.2*	-108.6	-231.1	11.8	11.5
COc1ccc(Cc2c(-c3ccc(F)cc3)nc3ccc(C)cn23)c(C)c1	.	.	-7.8	-34.9	.	.
COc1ccc(-c2nnc(SCC(=O)/C(C#N)=C(\C)N)o2)cc1	13.3	12.7*	-7.3	-1.6	-0.5	-6.7
COc1ccc(C(=O)Nc2nc3ccccc3s2)cc1	-8.0	25.6*	-2.2	1.1	1.5	2.2
Cc1ccc(-n2[nH]c(C)c(C=NC34CN5CN(CN(C5)C3)C4)c2=O)cc1C	5.4	3.1	-5.0	7.2	-1.5	-1.7
O=C(CSc1ccsc1[N+](=O)[O-])Nc1cccc(F)c1	-6.5	19.9*	0.1	3.4	33.0	-5.9
CCOC(=O)c1cc2c(c(CSc3nc4ccccc4c(=O)n3Cc3ccco3)c1)OCOC2	23.1	0.7	.	.	3.0	-2.0
CN1CC(=O)N2[C@H]3c4ccccc4OC[C@@H]3[C@H](c3ccccc3)[C@]2(C)C1=O	4.6	1.6	-1.1	6.3	-1.3	0.2
FC(F)(F)c1ccc(/C=N/N2CCN(Cc3cccc4ccccc34)CC2)cc1	-5.0	2.3	-2.6	1.3	0.8	0.9
C[C@@]12CCC=C[C@H]1[C@H](c1ccccc1Br)N(Cc1ccccc1)C2=O	0.4	-0.7	-0.7	4.5	0.3	-7.4
CC(C)c1ccc(NC(=O)CNS(=O)(=O)c2ccc(F)cc2)cc1	-4.4	-0.9	2.6	9.6	1.1	-5.3
COc1ccccc1CNC(=O)c1nn(C)c2c1CS(=O)(=O)c1ccccc1-2	4.2	17.7*	1.7	0.5	-1.6	4.1
COc1cc(C(=O)O/N=C(\N)c2cccc([N+](=O)[O-])c2)cc(OC)c1OC	7.7	13.9*	-5.7	-10.6	3.8	7.1
CC(C)N(C(=O)Cn1cc(S(=O)(=O)CC(=O)NCCc2ccccc2)c2ccccc21)C(C)C	0.5	.	-2.9	-4.6	-1.4	-3.1
Cc1ccccc1Nc1nc(=O)c2cc([N+](=O)[O-])ccc2s1	-1.4	-2.1	-0.7	3.9	3.7	-4.4
Oc1cccc(NC(=S)Nc2ccccc2)c1	18.6	-15.8	-5.6	3.9	0.0	-2.1
Cc1ccc(NC(=O)CC2S/C(=N/N=C/c3c[nH]c4ccccc34)NC2=O)cc1 (stereo not drawn)	-0.5	11.4*	-2.8	5.8	-31.3	-4.3

Compound activity: PubChem, several laboratories
